This is an account of results in ChEMBL document CHEMBL4304753, “Identification of New Small-Molecule Inducers of Estrogen-related Receptor α (ERRα) Degradation” (ACS Med Chem Lett, 2019).

The target in experiment [1] is T1, von Hippel-Lindau disease tumor suppressor/Steroid hormone receptor ERR1 (Homo sapiens) (UniProt P11474+P40337). As to the kind of experiment: Protac activity at VHL/ERRalpha in human MDA-MB-231 cells assessed as induction of […] degradation at 30 nM incubated for 4 hrs by Western blot analysis relative to control. In kind it is cell-based. In short, it runs like this: (§1)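 MDA-MB-231 breast cancer cells were treated at the indicated concentrations for 4.0 h. ERRα protein was measured by Western blot, and % degradation was derived by densitometric image analysis. Values are means of at least three independent experiments.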

Experiment [2] concerns the target T2, Steroid hormone receptor ERR1 (Homo sapiens, UniProt P11474).
T2 sequence (P11474 whole entry): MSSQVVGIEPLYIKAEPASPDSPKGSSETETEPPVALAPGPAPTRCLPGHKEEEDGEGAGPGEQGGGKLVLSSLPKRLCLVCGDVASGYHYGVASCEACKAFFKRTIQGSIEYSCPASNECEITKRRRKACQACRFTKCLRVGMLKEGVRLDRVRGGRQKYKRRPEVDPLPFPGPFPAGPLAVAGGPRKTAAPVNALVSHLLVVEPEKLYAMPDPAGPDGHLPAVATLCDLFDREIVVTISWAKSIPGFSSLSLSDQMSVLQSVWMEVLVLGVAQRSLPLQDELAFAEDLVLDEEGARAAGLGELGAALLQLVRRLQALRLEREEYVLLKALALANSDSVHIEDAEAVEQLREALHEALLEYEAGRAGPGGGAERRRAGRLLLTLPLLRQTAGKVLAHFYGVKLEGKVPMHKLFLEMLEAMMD
Nature of the experiment: Binding affinity to GST-tagged ERRalpha-LBD (unknown origin) using fluorescein-conjugated coactivator PGC-1alpha incubated for 1 hr by TR-FRET assay. Background: TR-FRET usually uses a lanthanide donor and a delayed reading to cut background.

Experiment [3] concerns the target T1, von Hippel-Lindau disease tumor suppressor/Steroid hormone receptor ERR1 (Homo sapiens). Nature of the experiment: Protac activity at VHL/ERRalpha in human MDA-MB-231 cells assessed as induction of […] degradation at 3.0 nM incubated for 4 hrs by Western blot analysis. In kind it is cell-based. Summed up: as §1
In general terms: In western blotting, separated proteins are transferred to a membrane and probed.

Experiment [4] has the same target. Nature of the experiment: Protac activity at VHL/ERRalpha in human MDA-MB-231 cells assessed as induction of […] degradation at 100 nM incubated for 4 hrs by Western blot analysis relative to control. In kind it is cell-based. In short, it runs like this: as §1
Experiment [5] shares this target. As to the kind of experiment: Protac activity at VHL/ERRalpha in human MDA-MB-231 cells assessed as induction of […] degradation incubated for 48 hrs by Western blot analysis. In kind it is cell-based. Summed up:
(§2)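 For the time course, MDA-MB-231 cells were exposed to PROTAC at 30 nM. ERRα protein was sampled from 30 min up to 48 h after treatment and analysed by Western blot.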

The target is the same in experiment [6]. As to the kind of experiment: Protac activity at VHL/ERRalpha in human MDA-MB-231 cells assessed as induction of […] degradation incubated for 4 hrs by Western blot analysis. In kind it is cell-based. Summed up:
as §1

Experiment [7] has the same target. Nature of the experiment: Protac activity at VHL/ERRalpha in human MDA-MB-231 cells assessed as induction of […] degradation incubated for 0.5 to 4 hrs by Western blot analysis. Type of experiment: cell-based. Summed up:
as §2

Experiment [8] has as its target von Hippel-Lindau disease tumor suppressor/Estrogen-related receptor gamma (Homo sapiens) (UniProt P62508+P40337). Nature of the experiment: Protac activity at VHL/ERRgamma in human MDA-MB-231 cells assessed as induction of […] degradation up to 10 uM incubated for 4 hrs by Western blot analysis. Type of experiment: cell-based. Summed up: (§3)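 Levels of the ERRβ and ERRγ homologues were assessed by Western blot in MDA-MB-231 cells after 4.0 h treatment at concentrations up to 10.0 μM.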

Experiment [9] addresses T1, von Hippel-Lindau disease tumor suppressor/Steroid hormone receptor ERR1 (Homo sapiens). As to the kind of experiment: Protac activity at VHL/ERRalpha in human MDA-MB-231 cells assessed as induction of […] degradation at 10 nM incubated for 4 hrs by Western blot analysis relative to control. Type of experiment: cell-based. Summed up: as §1
The target is the same in experiment [10]. As to the kind of experiment: Protac activity at VHL/ERRalpha in human MDA-MB-231 cells assessed as decrease in ATP5B protein expression level at 100 nM incubated for 24 hrs by Western blot analysis. Type of experiment: cell-based. In short, it runs like this: (§4)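 MDA-MB-231 breast cancer cells were exposed to the degrader for 24 h. Protein levels of the ERRα downstream targets ATP5B, MCAD and PDK4 were then assessed by Western blot.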

The target is the same in experiment [11]. Nature of the experiment: Protac activity at VHL/ERRalpha in epoxomicin pre-treated human MDA-MB-231 cells assessed as induction of […] degradation at 30 nM incubated for 4 hrs by Western blot analysis. In kind it is cell-based. In short, it runs like this:
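Before treatment with PROTAC at 30 nM for 4.0 h, MDA-MB-231 cells were preincubated with the proteasome inhibitor epoxomicin. ERRα protein was then assessed by Western blot.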

Experiment [12] shares this target. As to the kind of experiment: Protac activity at VHL/ERRalpha in human MDA-MB-231 cells assessed as decrease in PDK4 protein expression level at 100 nM incubated for 24 hrs by Western blot analysis. Type of experiment: cell-based. Summed up: as §4
The target is the same in experiment [13]. Nature of the experiment: Protac activity at VHL/ERRalpha in human MDA-MB-231 cells assessed as decrease in MCAD protein expression level at 100 nM incubated for 24 hrs by Western blot analysis. In kind it is cell-based. In short, it runs like this:
as §4

The target of experiment [14] is von Hippel-Lindau disease tumor suppressor/Steroid hormone receptor ERR2 (Homo sapiens) (UniProt O95718+P40337). As to the kind of experiment: Protac activity at VHL/ERRbeta in human MDA-MB-231 cells assessed as induction of […] degradation up to 10 uM incubated for 4 hrs by Western blot analysis. Type of experiment: cell-based. In short, it runs like this: as §3

In experiment [15] the target is T1, von Hippel-Lindau disease tumor suppressor/Steroid hormone receptor ERR1 (Homo sapiens). Nature of the experiment: Protac activity at VHL/ERRalpha in human MDA-MB-231 cells assessed as induction of […] degradation at 300 nM incubated for 4 hrs by Western blot analysis relative to control. Type of experiment: cell-based. In short, it runs like this: as §1

For experiment [16] the target is unchanged. As to the kind of experiment: Protac activity at VHL/ERRalpha in human MDA-MB-231 cells assessed as induction of […] degradation at 1 uM incubated for 4 hrs by Western blot analysis. In kind it is cell-based. Summed up: as §1
Experiment [17] deals with T3, Steroid hormone receptor ERR1 (Homo sapiens) (UniProt P11474).
T3 sequence (whole entry): T2 sequence (P11474 whole entry)
As to the kind of experiment: Ratio of IC50 for XCT790 to IC50 for test compound for binding affinity to GST-tagged ERRalpha-LBD (unknown origin) using fluorescein-conjugated coactivator PGC-1alpha incubated for 1 hr by TR-FRET assay.

Activity calls are given as the source filed them. No cut-off for these calls is given here.

T1 sequence (P40337 whole entry, looked up, one chain of several): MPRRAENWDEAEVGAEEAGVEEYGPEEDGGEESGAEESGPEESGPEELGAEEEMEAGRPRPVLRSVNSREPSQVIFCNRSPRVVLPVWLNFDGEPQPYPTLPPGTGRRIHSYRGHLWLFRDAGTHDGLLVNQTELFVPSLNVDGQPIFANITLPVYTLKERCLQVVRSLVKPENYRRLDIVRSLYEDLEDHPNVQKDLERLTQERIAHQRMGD
Chain of von Hippel-Lindau disease tumor suppressor/Steroid hormone receptor ERR2 (Homo sapiens) (O95718 whole entry, looked up): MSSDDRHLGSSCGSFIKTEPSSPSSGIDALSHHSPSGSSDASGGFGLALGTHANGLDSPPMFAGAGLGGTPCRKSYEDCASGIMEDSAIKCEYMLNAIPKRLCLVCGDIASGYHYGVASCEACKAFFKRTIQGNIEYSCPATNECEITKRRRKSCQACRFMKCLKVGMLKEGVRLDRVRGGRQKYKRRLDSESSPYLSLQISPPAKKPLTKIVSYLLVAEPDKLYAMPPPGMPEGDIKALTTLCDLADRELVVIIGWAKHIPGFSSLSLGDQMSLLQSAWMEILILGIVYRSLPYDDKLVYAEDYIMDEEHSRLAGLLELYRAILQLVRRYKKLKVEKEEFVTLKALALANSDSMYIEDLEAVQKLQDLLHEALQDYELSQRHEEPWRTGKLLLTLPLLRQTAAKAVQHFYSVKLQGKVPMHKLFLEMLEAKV
Chain of von Hippel-Lindau disease tumor suppressor/Steroid hormone receptor ERR2 (Homo sapiens) (P40337 whole entry, looked up): as the sequence (P40337 whole entry, looked up, one chain of several) above
Chain of von Hippel-Lindau disease tumor suppressor/Estrogen-related receptor gamma (Homo sapiens) (P40337 whole entry, looked up): as the sequence (P40337 whole entry, looked up, one chain of several) above
Chain of von Hippel-Lindau disease tumor suppressor/Estrogen-related receptor gamma (Homo sapiens) (P62508 whole entry, looked up): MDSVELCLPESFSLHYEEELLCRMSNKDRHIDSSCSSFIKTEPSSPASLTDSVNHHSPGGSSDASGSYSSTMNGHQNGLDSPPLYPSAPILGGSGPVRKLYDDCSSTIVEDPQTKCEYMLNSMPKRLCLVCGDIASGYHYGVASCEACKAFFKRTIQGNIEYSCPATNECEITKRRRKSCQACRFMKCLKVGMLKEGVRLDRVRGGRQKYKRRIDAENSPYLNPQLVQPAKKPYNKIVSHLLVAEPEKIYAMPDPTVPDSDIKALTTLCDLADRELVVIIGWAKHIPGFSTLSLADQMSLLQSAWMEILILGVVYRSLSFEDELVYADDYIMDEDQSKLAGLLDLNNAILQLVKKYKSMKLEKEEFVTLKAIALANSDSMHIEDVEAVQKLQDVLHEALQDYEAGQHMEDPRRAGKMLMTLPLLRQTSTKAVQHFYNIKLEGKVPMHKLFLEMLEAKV

As to `COc1cc(/C=C(\C#N)C(=O)NCCCCC(=O)N[C@H](C(=O)N2C[C@@H](O)C[C@H]2C(=O)NCc2ccc(-c3scnc3C)cc2)C(C)(C)C)ccc1OCc1ccc(C(F)(F)F)cc1C(F)(F)F`, the Activity in [1] stood at 6%. Besides, the IC50 – broadly, the point on the concentration scale where inhibition reaches its midpoint – in experiment [2] turned out to be 5.33 nM.

On to `COc1cc(/C=C(\C#N)C(N)=O)ccc1OCc1ccc(C(F)(F)F)cc1C(F)(F)F`, for which, in experiment [2], the concentration for half-maximal inhibition (IC50) was determined as 4.33 nM.

With `COc1cc(/C=C(\C#N)C(=O)NCCCCC(=O)N[C@H](C(=O)N2C[C@H](O)C[C@H]2C(=O)NCc2ccc(-c3scnc3C)cc2)C(C)(C)C)ccc1OCc1ccc(C(F)(F)F)cc1C(F)(F)F`, the result in experiment [3], in experiment [7], in [10], in experiment [12] and in experiment [13] was Active. In addition, the Activity is 83% in [1], 96% in [4], “Dose-dependent effect” in experiment [6] and 39% in experiment [9]. In addition, the outcome in experiment [5], in experiment [8], in experiment [11] and in [14] was inactive. The compound further showed an IC50 in [2] of 12.7 nM.

In the case of `COc1cc(/C=C(\C#N)C(=O)NCCOCCOCCC(=O)N[C@H](C(=O)N2C[C@H](O)C[C@H]2C(=O)NCc2ccc(-c3scnc3C)cc2)C(C)(C)C)ccc1OCc1ccc(C(F)(F)F)cc1C(F)(F)F`, the figures for the Activity in experiment [1], in experiment [4] and in experiment [15] were 0%, 15% and 19%, respectively. Further, in [2], the IC50 came to 5.33 nM.

For `COc1cc(/C=C(\C#N)C(=O)NCCCCCC(=O)N[C@H](C(=O)N2C[C@H](O)C[C@H]2C(=O)NCc2ccc(-c3scnc3C)cc2)C(C)(C)C)ccc1OCc1ccc(C(F)(F)F)cc1C(F)(F)F`, the Activity was 58% in experiment [1] and 78% in [4]. Moreover, the IC50 in [2] turned out to be 5.67 nM.

Take `COc1cc(/C=C(\C#N)C(=O)NCCOCCOCCOCCC(=O)N[C@H](C(=O)N2C[C@H](O)C[C@H]2C(=O)NCc2ccc(-c3scnc3C)cc2)C(C)(C)C)ccc1OCc1ccc(C(F)(F)F)cc1C(F)(F)F`: the Activity in experiment [1] came to 0%; in experiment [4], 4%; in experiment [15] it was 10%. This compound also registered a half-inhibitory concentration (IC50) in [2] of 7 nM.

As to `Cc1ncsc1-c1ccc(CNC(=O)[C@@H]2C[C@@H](O)CN2C(=O)[C@@H](N)C(C)(C)C)cc1`, in [16], the outcome was inactive.

`COCCNC(=O)/C(C#N)=C/c1ccc(OCc2ccc(C(F)(F)F)cc2C(F)(F)F)c(OC)c1`: in [2], the IC50 amounted to 4.33 nM.

Turning to `COc1cc(/C=C(\C#N)C(=O)NCCCCCCCC(=O)N[C@H](C(=O)N2C[C@H](O)C[C@H]2C(=O)NCc2ccc(-c3scnc3C)cc2)C(C)(C)C)ccc1OCc1ccc(C(F)(F)F)cc1C(F)(F)F`, the Activity came to 3% in experiment [1] and 9% in experiment [4]. Besides, the IC50 in experiment [2] worked out at 7.67 nM.

For `COc1cc(/C=C(\C#N)C(=O)NCCCCCCC(=O)N[C@H](C(=O)N2C[C@H](O)C[C@H]2C(=O)NCc2ccc(-c3scnc3C)cc2)C(C)(C)C)ccc1OCc1ccc(C(F)(F)F)cc1C(F)(F)F`, the Activity in experiment [1] was determined as 23%; in experiment [4], 71%. In experiment [2], this compound came in with a half-maximal inhibitory concentration (IC50) of 12.3 nM.

For the compound `COC(=O)/C(C#N)=C/c1ccc(OCc2ccc(C(F)(F)F)cc2C(F)(F)F)c(OC)c1`, in experiment [2], the IC50 was 20.3 nM.

In the case of `COc1cc(/C=C2\SC(=O)N(CCOCCC(=O)N[C@H](C(=O)N3C[C@H](O)C[C@H]3C(=O)NCc3ccc(-c4scnc4C)cc3)C(C)(C)C)C2=O)ccc1Oc1ccc(C#N)cc1C(F)(F)F`, the Activity stood at 1% in [1] and 40% in experiment [4]. In experiment [2], this compound registered a concentration for half-maximal inhibition (IC50) of 8 nM.

In the case of `COc1cc(/C=C(\C#N)C(=O)NCCOCCC(=O)O)ccc1OCc1ccc(C(F)(F)F)cc1C(F)(F)F`, the outcome in experiment [16] was inactive. Moreover, the IC50 in [2] is 4.67 nM.

On to `COc1cc(/C=C(\C#N)C(=O)NCCOCC(=O)N[C@H](C(=O)N2C[C@H](O)C[C@H]2C(=O)NCc2ccc(-c3scnc3C)cc2)C(C)(C)C)ccc1OCc1ccc(C(F)(F)F)cc1C(F)(F)F`, for which the Activity in experiment [1] is 79%; in experiment [4] it was 92%. The compound also displayed a 50% inhibitory concentration (IC50) in experiment [2] of 11.3 nM.

Regarding `COc1cc(/C=C(\C#N)C(=O)NCCCC(=O)N[C@H](C(=O)N2C[C@H](O)C[C@H]2C(=O)NCc2ccc(-c3scnc3C)cc2)C(C)(C)C)ccc1OCc1ccc(C(F)(F)F)cc1C(F)(F)F`, the results for the Activity in experiment [1] and in experiment [4] were 58% and 85%, respectively. In experiment [2], this compound displayed an IC50 of 6.33 nM.

Take `COc1cc(/C=C(\C#N)C(=O)NCCCCC(=O)O)ccc1OCc1ccc(C(F)(F)F)cc1C(F)(F)F`: the IC50 in [2] was found to be 6 nM.

Regarding `COc1cc(/C=C(\C#N)C(=O)NCCOCCC(=O)N[C@H](C(=O)N2C[C@H](O)C[C@H]2C(=O)NCc2ccc(-c3scnc3C)cc2)C(C)(C)C)ccc1OCc1ccc(C(F)(F)F)cc1C(F)(F)F`, the Activity in [1] turned out to be 63%; in [4] it was 89%; in [9], 25%. This compound gave a concentration for half-maximal inhibition (IC50) in experiment [2] of 9.33 nM.

On to `COc1cc(/C=C(\C#N)C(=O)NCCC(=O)N[C@H](C(=O)N2C[C@H](O)C[C@H]2C(=O)NCc2ccc(-c3scnc3C)cc2)C(C)(C)C)ccc1OCc1ccc(C(F)(F)F)cc1C(F)(F)F`, for which the Activity worked out at 28% in experiment [1] and 50% in experiment [4]. In experiment [2], this compound came in with a 50% inhibitory concentration (IC50) of 7.33 nM.

For the compound `COc1cc(/C=C(\C#N)C(=O)O)ccc1OCc1ccc(C(F)(F)F)cc1C(F)(F)F`, the Ratio IC50 in experiment [17] was determined as 11. The IC50 in [2] is 5.67 nM.
